According to ChEMBL document CHEMBL4373666, “Piperidine carbamate peptidomimetic inhibitors of the serine proteases HGFA, matriptase and hepsin” (Medchemcomm, 2019):

How the values were obtained:
[1] = molecular target: T1, Suppressor of tumorigenicity 14 protein (Homo sapiens, UniProt Q9Y5Y6); assay: Inhibition of recombinant human N-terminal met-His6-tagged matriptase catalytic domain (Gly596 to Val855 residues) expressed in Escherichia coli using Boc-QAR-AMC as substrate preincubated for 30 mins followed by substrate addition by fluorescence based assay
T1 sequence (Q9Y5Y6 whole entry): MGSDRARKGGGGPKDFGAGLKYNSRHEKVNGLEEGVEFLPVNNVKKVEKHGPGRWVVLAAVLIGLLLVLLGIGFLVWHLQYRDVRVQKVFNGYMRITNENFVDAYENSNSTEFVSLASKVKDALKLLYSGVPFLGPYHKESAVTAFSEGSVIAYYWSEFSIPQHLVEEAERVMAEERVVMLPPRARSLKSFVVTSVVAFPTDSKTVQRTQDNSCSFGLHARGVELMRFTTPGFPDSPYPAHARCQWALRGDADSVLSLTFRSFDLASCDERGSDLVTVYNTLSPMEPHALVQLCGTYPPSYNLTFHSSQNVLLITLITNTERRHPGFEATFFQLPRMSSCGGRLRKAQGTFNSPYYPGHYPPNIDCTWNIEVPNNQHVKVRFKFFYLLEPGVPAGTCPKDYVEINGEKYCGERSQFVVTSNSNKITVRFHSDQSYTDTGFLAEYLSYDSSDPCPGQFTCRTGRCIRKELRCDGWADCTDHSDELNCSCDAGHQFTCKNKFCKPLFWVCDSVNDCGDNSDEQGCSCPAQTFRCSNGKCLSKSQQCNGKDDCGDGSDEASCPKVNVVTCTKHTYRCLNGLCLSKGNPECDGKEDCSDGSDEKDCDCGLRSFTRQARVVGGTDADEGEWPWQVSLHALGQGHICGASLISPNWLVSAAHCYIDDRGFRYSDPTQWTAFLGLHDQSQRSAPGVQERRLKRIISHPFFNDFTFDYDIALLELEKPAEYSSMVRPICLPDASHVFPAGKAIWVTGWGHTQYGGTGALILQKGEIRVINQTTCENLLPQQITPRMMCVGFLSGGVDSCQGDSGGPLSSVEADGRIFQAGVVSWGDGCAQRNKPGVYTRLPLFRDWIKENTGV

[2] = molecular target: Prothrombin (Homo sapiens, UniProt P00734); assay: Inhibition of recombinant thrombin (unknown origin) using D-Phe-Pip-Arg-pNA as substrate preincubated for 30 mins followed by substrate addition by chromogenic assay
[3] = molecular target: Serine protease hepsin (Homo sapiens, UniProt P05981); assay: Inhibition of recombinant human C-terminal 10-His tagged hepsin (Arg45 to Leu417) expressed in mouse myeloma cells using Boc-QAR-AMC as substrate preincubated for 30 mins followed by substrate addition by fluorescence based assay
Procedure, shortened: (§1)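 Fluorogenic kinetic protease assay: Boc-QLR-AMC substrate for HGFA, Boc-QAR-AMC for hepsin. Each inhibitor was tested at eleven concentrations, pre-incubated with the protease, and then substrate was added. Release of fluorescent product was followed kinetically over one hour, and IC50 was taken from the concentration-dependent inhibition of proteolysis.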

[4] = molecular target: T2, Hepatocyte growth factor activator serine protease (Homo sapiens, UniProt Q04756); assay: Inhibition of recombinant HGFA serine protease domain (unknown origin) using Boc-QLR-AMC as substrate preincubated for 30 mins followed by substrate addition by fluorescence based assay; procedure, shortened: as §1
T2 sequence (Q04756 whole entry): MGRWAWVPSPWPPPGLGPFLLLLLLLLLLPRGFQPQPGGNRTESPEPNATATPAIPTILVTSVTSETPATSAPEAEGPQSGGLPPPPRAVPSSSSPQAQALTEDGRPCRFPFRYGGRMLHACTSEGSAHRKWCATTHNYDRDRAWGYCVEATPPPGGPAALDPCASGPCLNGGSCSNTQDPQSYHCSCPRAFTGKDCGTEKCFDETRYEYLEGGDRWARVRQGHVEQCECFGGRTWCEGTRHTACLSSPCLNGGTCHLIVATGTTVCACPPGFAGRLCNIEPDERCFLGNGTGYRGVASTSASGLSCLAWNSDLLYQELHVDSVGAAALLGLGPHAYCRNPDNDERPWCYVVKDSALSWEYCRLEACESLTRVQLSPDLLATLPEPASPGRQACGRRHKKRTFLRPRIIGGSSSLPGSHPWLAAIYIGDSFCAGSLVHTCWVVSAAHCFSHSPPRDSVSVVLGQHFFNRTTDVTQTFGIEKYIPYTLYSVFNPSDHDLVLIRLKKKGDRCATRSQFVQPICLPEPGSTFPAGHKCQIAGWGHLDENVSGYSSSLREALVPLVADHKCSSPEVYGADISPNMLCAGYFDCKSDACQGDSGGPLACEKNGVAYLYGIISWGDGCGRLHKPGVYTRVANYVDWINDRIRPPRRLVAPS

[5] = molecular target: Coagulation factor X (Homo sapiens, UniProt P00742); assay: Inhibition of recombinant factor Xa (unknown origin) using Bz-Ile-Glu-Gly-Arg-pNA as substrate preincubated for 30 mins followed by substrate addition by chromogenic assay
Chain of Coagulation factor X (P00742 41-179 limits assumed): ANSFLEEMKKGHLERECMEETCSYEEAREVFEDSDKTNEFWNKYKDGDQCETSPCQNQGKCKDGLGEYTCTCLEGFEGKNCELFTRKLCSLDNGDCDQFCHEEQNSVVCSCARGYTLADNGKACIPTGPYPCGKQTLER
Chain of Coagulation factor X (P00742 235-488 limits assumed): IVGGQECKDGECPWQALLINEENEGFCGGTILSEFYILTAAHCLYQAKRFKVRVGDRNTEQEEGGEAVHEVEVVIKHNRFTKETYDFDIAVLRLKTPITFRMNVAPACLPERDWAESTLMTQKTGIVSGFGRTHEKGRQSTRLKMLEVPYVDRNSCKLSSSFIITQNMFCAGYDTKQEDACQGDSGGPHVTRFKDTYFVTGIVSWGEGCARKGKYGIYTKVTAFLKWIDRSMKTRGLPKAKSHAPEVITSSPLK

Chain of Serine protease hepsin (P05981 1-162 limits assumed): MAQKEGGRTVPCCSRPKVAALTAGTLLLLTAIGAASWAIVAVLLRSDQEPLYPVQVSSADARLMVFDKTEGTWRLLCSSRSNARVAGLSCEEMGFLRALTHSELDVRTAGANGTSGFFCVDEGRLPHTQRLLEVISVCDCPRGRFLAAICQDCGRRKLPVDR
Chain of Serine protease hepsin (P05981 163-417 limits assumed): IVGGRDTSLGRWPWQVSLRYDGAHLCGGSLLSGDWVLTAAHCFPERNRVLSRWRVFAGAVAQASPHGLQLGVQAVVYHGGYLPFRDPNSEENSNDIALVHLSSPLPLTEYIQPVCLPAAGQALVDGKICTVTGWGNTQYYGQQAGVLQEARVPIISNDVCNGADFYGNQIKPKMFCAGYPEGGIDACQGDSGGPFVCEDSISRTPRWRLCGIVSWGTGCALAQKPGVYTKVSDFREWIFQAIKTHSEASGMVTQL

Row | IC50 [1] [µM] | IC50 [2] [µM] | IC50 [3] [µM] | IC50 [4] [µM] | IC50 [5] [µM] | Structure (SMILES)
1 | 3.2 | 11.6 | 1.9 | 20 | 0.38 | CC1CN(CC2CCN(Cc3ccccc3)CC2)C(=O)N(c2cccc(C(=N)N)c2)C1 (configuration not stated)
2 | 0.03 | > 20 | 0.0006 | 1.2 | 6.5 | CC(C)C[C@H](NC(=O)OC1(Cc2ccccc2)CCNCC1)C(=O)N[C@@H](CCCNC(=N)N)C(=O)c1nc2ccccc2s1
3 |  |  |  | > 20 |  | CC(=O)N1CCC(OC(=O)N[C@@H](CC(C)C)C(=O)N[C@@H](CCCNC(=N)N)C(=O)c2nc3ccccc3s2)CC1
4 |  | > 20 |  | > 20 |  | N=C(N)NCCC[C@H](NC(=O)[C@H](CC1CCCCC1)NC(=O)OC1(c2ccccc2)CCNCC1)C(=O)c1nc2ccccc2s1
5 |  | > 20 |  |  | > 20 | CC(C)C[C@H](NC(=O)OC1CCN(S(=O)(=O)c2ccccc2)CC1)C(=O)N[C@@H](CCCNC(=N)N)C(=O)c1nc2ccccc2s1
6 | > 20 |  |  |  |  | Cc1cc(C)c(S(=O)(=O)N2CCC(OC(=O)N[C@@H](CC(C)C)C(=O)N[C@@H](CCCNC(=N)N)C(=O)c3nc4ccccc4s3)CC2)c(C)c1
7 |  |  |  | > 20 |  | CC(=O)N1CCC(CCc2ccccc2)(OC(=O)N[C@@H](CC(C)C)C(=O)N[C@@H](CCCNC(=N)N)C(=O)c2nc3ccccc3s2)CC1
8 |  | > 20 |  |  |  | CC(=O)N[C@@H](CO)C(=O)N[C@@H](CCCCN)C(=O)N[C@@H](CC(C)C)C(=O)N[C@@H](CCCNC(=N)N)C(=O)c1nc2ccccc2s1
9 |  |  |  | > 20 |  | CC(C)C[C@H](NC(=O)OC1CCN(S(=O)(=O)c2cccc(F)c2)CC1)C(=O)N[C@@H](CCCNC(=N)N)C(=O)c1nc2ccccc2s1
10 |  | > 20 |  |  |  | CC(=O)N[C@@H](CCCCN)C(=O)N[C@@H](CCC(N)=O)C(=O)N[C@@H](CC(C)C)C(=O)N[C@@H](CCCNC(=N)N)C(=O)c1nc2ccccc2s1
11 |  |  | 14 | 11 |  | CC(C)c1cc(C(C)C)c(S(=O)(=O)N[C@@H](Cc2cccc(C(=N)N)c2)C(=O)N2CCN(C(=O)C3CCNCC3)CC2)c(C(C)C)c1
12 | 8.4 |  | 0.09 | 30 |  | N=C(N)c1cccc(C[C@H](NS(=O)(=O)c2ccc3ccccc3c2)C(=O)N2CCN(C(=O)NCc3ccc(Br)cc3)CC2)c1
13 |  | > 20 |  |  | > 20 | CC(C)C[C@H](NC(=O)OC(c1ccccc1)C1CCNCC1)C(=O)N[C@@H](CCCNC(=N)N)C(=O)c1nc2ccccc2s1 (some centres not stated)
14 |  | > 20 |  | > 20 | > 20 | CCS(=O)(=O)N1CCC(OC(=O)N[C@@H](CC(C)C)C(=O)N[C@@H](CCCNC(=N)N)C(=O)c2nc3ccccc3s2)CC1

Row | Structure (SMILES) | IC50 [1] [µM] | IC50 [2] [µM] | IC50 [3] [µM] | IC50 [4] [µM] | IC50 [5] [µM]
15 | CC(C)C[C@H](NC(=O)OC1(c2ccccc2)CCNCC1)C(=O)N[C@@H](CCCNC(=N)N)C(=O)c1nc2ccccc2s1 |  | > 20 |  |  | 
16 | CC(C)C[C@H](NC(=O)OC1CCN(S(=O)(=O)c2ccc([N+](=O)[O-])cc2[N+](=O)[O-])CC1)C(=O)N[C@@H](CCCNC(=N)N)C(=O)c1nc2ccccc2s1 |  |  |  | > 20 | 
